According to ChEMBL document CHEMBL1131373, “Novel nonpeptide CCK-B antagonists: design and development of quinazolinone derivatives as potent, selective, and orally active CCK-B antagonists” (J Med Chem, 1998):

Experiments:
[1] = molecular target: T1, Gastrin/cholecystokinin type B receptor (Mus musculus, UniProt P56481); experiment: Binding affinity towards Cholecystokinin type B receptor (CCK-B) receptor in mouse cerebral cortex using [125I]bolton Hunter CCK-8 as radioligand; assay type: tissue-based
T1 sequence (P56481 whole entry): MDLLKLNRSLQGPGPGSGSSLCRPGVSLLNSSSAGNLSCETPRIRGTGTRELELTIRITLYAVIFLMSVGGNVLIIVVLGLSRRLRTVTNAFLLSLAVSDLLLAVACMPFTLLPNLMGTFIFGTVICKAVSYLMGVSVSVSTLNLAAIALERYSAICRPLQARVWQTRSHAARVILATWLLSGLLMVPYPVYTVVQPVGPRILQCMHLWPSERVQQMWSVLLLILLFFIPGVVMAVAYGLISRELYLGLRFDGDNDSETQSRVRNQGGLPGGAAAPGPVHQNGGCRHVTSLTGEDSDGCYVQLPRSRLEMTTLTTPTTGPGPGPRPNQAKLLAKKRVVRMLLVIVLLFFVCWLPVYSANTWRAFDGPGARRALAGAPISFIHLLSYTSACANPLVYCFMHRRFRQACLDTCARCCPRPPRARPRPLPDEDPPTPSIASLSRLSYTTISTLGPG

[2] = molecular target: T2, Cholecystokinin receptor type A (Rattus norvegicus, UniProt P30551); experiment: Binding affinity towards Cholecystokinin type A receptor (CCK-A) receptor from rat pancreas using [125I]bolton Hunter CCK-8 as radioligand
T2 sequence (P30551 whole entry): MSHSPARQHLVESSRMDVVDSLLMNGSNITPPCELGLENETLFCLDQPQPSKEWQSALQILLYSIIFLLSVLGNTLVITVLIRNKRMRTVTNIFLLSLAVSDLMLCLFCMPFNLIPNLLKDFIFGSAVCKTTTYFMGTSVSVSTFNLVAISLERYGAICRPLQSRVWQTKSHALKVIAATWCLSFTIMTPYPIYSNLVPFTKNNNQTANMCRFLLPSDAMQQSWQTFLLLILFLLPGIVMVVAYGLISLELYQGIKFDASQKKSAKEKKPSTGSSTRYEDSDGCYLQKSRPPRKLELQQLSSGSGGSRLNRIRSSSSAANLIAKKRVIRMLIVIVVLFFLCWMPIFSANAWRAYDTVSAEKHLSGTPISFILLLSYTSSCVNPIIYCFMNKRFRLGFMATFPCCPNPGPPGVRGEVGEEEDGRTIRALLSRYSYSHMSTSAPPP
Method in brief: (§1)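 IC50 = concentration giving half-maximal inhibition of specific [125I]Bolton Hunter CCK-8 binding, with CCK-B sites from mouse cerebral cortex and CCK-A sites from rat pancreas. Weaker compounds given as % inhibition at 10 μM. Values are geometric means of at least three separate experiments; statistical errors 15% of the mean.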

[3] = molecular target: T3, Cholecystokinin receptor type A (Rattus norvegicus) (UniProt P30551); experiment: Binding affinity towards Cholecystokinin type A receptor (CCK-A) receptor from rat pancreas using [125I]bolton Hunter CCK-8 as radioligand at a concentration of 10 um; method in brief: as §1
T3 sequence (whole entry): T2 sequence (P30551 whole entry)

[4] = The compound tested for maximum observed plasma concentration in rats and is expressed in microgram/mL.; assay type: ADME, organism-based; conditions: rat
Method in brief: (§2)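 Fasted male Wistar rats, three per group, given a single oral nominal dose of 10 mg/kg or a single iv nominal dose of 5 mg/kg. Vehicle was either 25:40:35 ethanol/PEG400/5% dextrose water or 10:40:50 dimethylacetamide/PEG400/5% dextrose water. Heparinized plasma taken from a jugular vein cannula at serial times out to 24 h and assayed by validated HPLC-fluorescence. Noncompartmental analysis; %F = dose-normalized po AUC/iv AUC.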

[5] = The compound was tested for the time to reach maximum observed plasma concentration in rats and is expressed in mins.; assay type: ADME, organism-based; conditions: rat; method in brief: as §2
[6] = The compound was tested for percent absolute oral bioavailability (%F) in rats and value in parenthesis indicate percent relative standard deviation (% RSD).; assay type: ADME, organism-based; conditions: rat, in vivo, read-out: F (%RSD); method in brief: as §2
[7] = The compound was tested for systemic plasma clearance(CL) in rats and is expressed in mL/min/kg.; assay type: ADME, organism-based; conditions: rat; method in brief: as §2
[8] = The compound was tested for percent absolute oral bioavailability (%F) in rats; assay type: ADME, organism-based; conditions: rat, in vivo; method in brief: as §2
[9] = molecular target: T4, Gastrin/cholecystokinin type B receptor (Mus musculus) (UniProt P56481); experiment: Binding affinity towards Cholecystokinin type B receptor (CCK-B) receptor in mouse cerebral cortex using [125I]bolton Hunter CCK-8 as radioligand at a concentration of 10 um; assay type: tissue-based; method in brief: as §1
T4 sequence (whole entry): T1 sequence (P56481 whole entry)

Compound	IC50 [1] [nM]	IC50 [2] [nM]	other results
Cc1cccc(NC(=O)NNc2nc3ccccc3c(=O)n2-c2cccnc2)c1	4280	12500	–
Cc1cccc(NC(=O)NNc2nc3ccccc3c(=O)n2-c2cccc(N)c2)c1	219	107	–
Cc1cccc(NC(=O)NNc2nc3ccccc3c(=O)n2-c2ccc(Cl)cc2)c1	1170	–	inhibition [3]: 10%
CN(C)c1cccc(-n2c(NNC(=O)Nc3cccc(C#N)c3)nc3ccccc3c2=O)c1	14	7100	Cmax [4]: 910 ng/mL; Tmax [5]: 25 min; bioavailability [6]: 22%; clearance [7]: 29.5 mL/min/kg
CC(C)Oc1cccc(-n2c(NNC(=O)Nc3ccc(C(F)(F)F)cc3)nc3ccccc3c2=O)c1	38	2780	–
CC(C)Oc1cccc(-n2c(NNC(=O)Nc3cccc(C(=O)O)c3)nc3ccccc3c2=O)c1	29	8110	–
Cc1cccc(NC(=O)NNc2nc3ccccc3c(=O)n2-c2cccc(N(C)C)c2)c1	63	4900	–
N#Cc1cccc(NC(=O)NNc2nc3ccccc3c(=O)n2-c2ccccc2)c1	262	–	inhibition [3]: 37%
CC(C)Oc1cccc(-n2c(NNC(=O)Nc3cccc(C#N)c3)nc3ccccc3c2=O)c1	1.2	5350	–
COc1ccc(-n2c(NNC(=O)Nc3cccc(C)c3)nc3ccccc3c2=O)cc1OC	2110	–	inhibition [3]: 34%
CC(C)Oc1cccc(-n2c(NNC(=O)c3ccc(Br)cc3)nc3ccccc3c2=O)c1	88	5560	–
Cc1cccc(NC(=O)NNc2nc3ccccc3c(=O)n2-c2ccccc2)c1	1080	–	inhibition [3]: 39%
CC(C)Oc1cccc(-n2c(NNC(=O)Nc3cccc(Cl)c3)nc3ccccc3c2=O)c1	5.9	2420	–
COC(=O)c1cccc(NC(=O)N[C@@H]2N=C(c3ccccc3)c3ccccc3N(C)C2=O)c1	8	–	–
CC(C)Oc1cccc(-n2c(NNC(=O)NC3CCCCC3)nc3ccccc3c2=O)c1	108	17300	–
CC(C)Oc1cccc(-n2c(NNC(=O)Nc3cccc(C(=O)OC(C)(C)C)c3)nc3ccccc3c2=O)c1	1.9	2960	Cmax [4]: < 250 ng/mL; bioavailability [8]: < 5%; clearance [7]: 18 mL/min/kg
CCOC(=O)c1ccc(NC(=O)NNc2nc3ccccc3c(=O)n2-c2cccc(OC(C)C)c2)cc1	57	3160	–
CC(C)Oc1cccc(-n2c(NNC(=O)Nc3ccc(Cl)cc3)nc3ccccc3c2=O)c1	14	3590	–
Cc1cccc(NC(=O)NNc2nc3ccccc3c(=O)n2-c2cccc(OC(C)C)c2)c1	11	6400	–

Compound	IC50 [1] [nM]	IC50 [2] [nM]	other results
COc1ccccc1NC(=O)NNc1nc2ccccc2c(=O)n1-c1cccc(OC(C)C)c1	10	4200	–
Cc1cccc(NC(=O)NNc2nc3ccccc3c(=O)n2-c2cccc3ccccc23)c1	3560	–	inhibition [3]: 7%
CC(C)Oc1cccc(-n2c(NNC(=O)Nc3cccc([N+](=O)[O-])c3)nc3ccccc3c2=O)c1	1	2560	–
COc1cccc(N(CC(=O)N(C)c2ccccc2)C(=O)CNC(=O)Nc2cccc(C)c2)c1	8	140	–
CC(C)Oc1cccc(-n2c(NNC(=O)Nc3ccccc3)nc3ccccc3c2=O)c1	15	4580	–
O=C(NNc1nc2ccccc2c(=O)n1-c1ccccc1)Nc1ccccc1	1240	7330	–
COc1cccc(N(CC(=O)N(C)c2ccccc2)C(=O)CNC(=O)Nc2cccc(C(=O)O)c2)c1	23	925	–
COc1cccc(-n2c(NNC(=O)Nc3cccc(C)c3)nc3ccccc3c2=O)c1	200	5100	–
CCOC(=O)c1cccc(NC(=O)NNc2nc3ccccc3c(=O)n2-c2cccc3ccccc23)c1	–	–	inhibition [9]: 35%; inhibition [3]: 5%
CN(C)c1cccc(-n2c(CCc3c[nH]c4cc(Br)ccc34)nc3ccccc3c2=O)c1	16	–	–
CC(C)Oc1cccc(-n2c(CCc3c[nH]c4cc(Br)ccc34)nc3ccccc3c2=O)c1	9.3	–	–
CC(C)Oc1cccc(-n2c(NNC(=O)Nc3ccc(Br)cc3)nc3ccccc3c2=O)c1	14	3430	–
CC(C)Oc1cccc(-n2c(NNC(=O)Nc3cccc(C(F)(F)F)c3)nc3ccccc3c2=O)c1	8	2240	–
COc1cccc(NC(=O)NNc2nc3ccccc3c(=O)n2-c2cccc(OC(C)C)c2)c1	22	7470	–
CCOC(=O)c1ccccc1NC(=O)NNc1nc2ccccc2c(=O)n1-c1cccc(OC(C)C)c1	7670	–	inhibition [3]: 22%
Cc1cccc(NC(=O)NNc2nc3ccccc3c(=O)n2-c2cccc(F)c2)c1	915	–	inhibition [3]: 26%
CCOc1cccc(-n2c(NNC(=O)Nc3cccc(C#N)c3)nc3ccccc3c2=O)c1	5.8	4450	–
COc1ccc(NC(=O)NNc2nc3ccccc3c(=O)n2-c2cccc(OC(C)C)c2)cc1	25	15500	–

Now from value to compound, other results behind:

IC50 [1] [nM]	IC50 [2] [nM]	Compound	other results
45	2570	CCOc1cccc(-n2c(NNC(=O)Nc3cccc(C)c3)nc3ccccc3c2=O)c1	–
14	–	CCOC(=O)c1cccc(NC(=O)NNc2nc3ccccc3c(=O)n2-c2ccc(Cl)cc2)c1	inhibition [3]: 15%
5	1210	CCOC(=O)c1cccc(NC(=O)NNc2nc3ccccc3c(=O)n2-c2cccc(OCC)c2)c1	–
15	2330	CCOC(=O)c1cccc(NC(=O)NNc2nc3ccccc3c(=O)n2-c2cccc(OC)c2)c1	–
592	–	CCOC(=O)c1cccc(NC(=O)NNc2nc3ccccc3c(=O)n2-c2ccc(OC)cc2)c1	inhibition [3]: 20%
152	–	CCOC(=O)c1cccc(NC(=O)NNc2nc3ccccc3c(=O)n2-c2ccccc2)c1	inhibition [3]: 37%
33	4980	CCOC(=O)c1cccc(NC(=O)NNc2nc3ccccc3c(=O)n2-c2cccc(Cl)c2)c1	–
26	–	CCOC(=O)c1cccc(NC(=O)NNc2nc3ccccc3c(=O)n2-c2cccc(F)c2)c1	inhibition [3]: 30%
73	3010	Cc1cccc(NC(=O)NNc2nc3ccccc3c(=O)n2-c2cccc(Cl)c2Cl)c1	–
1.5	3470	CCOC(=O)c1cccc(NC(=O)NNc2nc3ccccc3c(=O)n2-c2cccc(OC(C)C)c2)c1	–
319	11200	CCOC(=O)c1cccc(NC(=O)NNc2nc3ccccc3c(=O)n2-c2cccnc2)c1	–
97	–	Cc1cccc(NC(=O)NNc2nc3ccccc3c(=O)n2-c2ccc(Cl)c(Cl)c2)c1	inhibition [3]: 10%
611	–	CCOC(=O)c1cccc(NC(=O)NNc2nc3ccccc3c(=O)n2-c2ccc(OC)c(OC)c2)c1	inhibition [3]: 20%
50	1660	CCOC(=O)c1cccc(NC(=O)NNc2nc3ccccc3c(=O)n2-c2cccc(Cl)c2Cl)c1	–
2.4	–	CCOC(=O)c1cccc(NC(=O)NNc2nc3ccccc3c(=O)n2-c2ccc(Cl)c(Cl)c2)c1	inhibition [3]: 16%
225	–	Cc1cccc(NC(=O)NNc2nc3ccccc3c(=O)n2-c2cccc(Cl)c2)c1	inhibition [3]: 20%
5	2650	CCOC(=O)c1cccc(NC(=O)NNc2nc3ccccc3c(=O)n2-c2cccc(N(C)C)c2)c1	–
